From ChEMBL document CHEMBL1133419, “Design, synthesis and biological evaluation of 3-amino-3-phenylpropionamide derivatives as novel mu opioid receptor ligands” (Bioorg Med Chem Lett, 2000)

How the values were obtained:
[1] = target: Kappa-type opioid receptor (Homo sapiens, UniProt P41145); test: biochemical; format: cell-based, HEK293
[2] = target: Delta-type opioid receptor (Homo sapiens, UniProt P41143); test: Inhibition of [3H]naltrindole binding to human Opioid receptor delta 1 in CHO cells; format: cell-based
Summary of the method: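 Membranes from CHO cells expressing human delta opioid receptor (homogenized in 50 mM Tris HCl pH 7.4, 1 mM EGTA; stored frozen at 0.8 mg/mL) incubated with 0.5 nM [3H]naltrindole, 90 min at 37 °C. Nonspecific binding defined with unlabelled naltrindole. Filtration, scintillation counting; mean of at least three independent assays.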

Mu-type opioid receptor = Mu-type opioid receptor (Rattus norvegicus, UniProt P33535); test: Inhibition of [3H]DAMGO binding to rat Opioid receptor mu 1
Summary of the method: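 Rat brain crude membranes (homogenized in 50 mM Tris HCl pH 7.4, kept on ice) incubated with 1.5 nM [3H]DAMGO for 90 min at 22 °C. Nonspecific binding defined with naltrexone. Terminated by rapid filtration, bound radioactivity counted by scintillation. Mean of at least three independent assays.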

Sequence of Kappa-type opioid receptor (P41145 whole entry): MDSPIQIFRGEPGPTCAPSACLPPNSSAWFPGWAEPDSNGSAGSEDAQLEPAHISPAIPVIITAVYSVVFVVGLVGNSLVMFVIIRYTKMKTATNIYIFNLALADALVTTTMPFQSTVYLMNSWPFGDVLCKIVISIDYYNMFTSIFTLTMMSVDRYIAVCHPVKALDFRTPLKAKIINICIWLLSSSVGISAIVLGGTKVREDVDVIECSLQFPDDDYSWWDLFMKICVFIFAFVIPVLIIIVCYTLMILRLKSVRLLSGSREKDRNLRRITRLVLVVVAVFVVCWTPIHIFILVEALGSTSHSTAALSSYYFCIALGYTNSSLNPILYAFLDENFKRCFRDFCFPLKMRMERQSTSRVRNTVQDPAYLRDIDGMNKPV
Sequence of Mu-type opioid receptor (P33535 whole entry): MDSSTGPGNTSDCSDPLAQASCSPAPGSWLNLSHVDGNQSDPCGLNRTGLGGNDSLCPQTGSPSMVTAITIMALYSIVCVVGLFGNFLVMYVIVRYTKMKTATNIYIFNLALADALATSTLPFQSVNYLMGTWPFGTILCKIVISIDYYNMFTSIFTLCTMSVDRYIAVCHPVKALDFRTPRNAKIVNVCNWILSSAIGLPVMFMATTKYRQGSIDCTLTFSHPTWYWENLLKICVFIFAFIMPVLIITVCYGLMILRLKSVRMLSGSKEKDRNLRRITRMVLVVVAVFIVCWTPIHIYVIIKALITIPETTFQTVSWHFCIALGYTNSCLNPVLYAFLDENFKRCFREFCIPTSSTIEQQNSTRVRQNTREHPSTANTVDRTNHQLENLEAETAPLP
Sequence of Delta-type opioid receptor (P41143 whole entry): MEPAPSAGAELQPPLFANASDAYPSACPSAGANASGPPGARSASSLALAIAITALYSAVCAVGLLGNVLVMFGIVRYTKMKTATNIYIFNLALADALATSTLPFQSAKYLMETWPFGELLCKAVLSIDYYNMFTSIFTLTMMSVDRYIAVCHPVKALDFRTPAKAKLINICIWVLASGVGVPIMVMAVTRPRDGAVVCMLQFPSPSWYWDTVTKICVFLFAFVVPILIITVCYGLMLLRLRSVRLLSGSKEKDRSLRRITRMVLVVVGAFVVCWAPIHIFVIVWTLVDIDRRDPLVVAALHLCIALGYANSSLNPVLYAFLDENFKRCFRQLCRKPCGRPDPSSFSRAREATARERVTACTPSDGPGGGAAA

`CNC(c1ccccc1)C(C)(C)C(=O)NCCc1ccccc1` (stereo not drawn) gave a Ki [1] of 49 nM, a Ki [2] greater than 10000 nM and a Ki (Mu-type opioid receptor) of 13 nM.

`CNC(c1cccc(O)c1)C(C)(C)C(=O)NCc1cccc2ccccc12` (stereo not drawn) gave a Ki [1] of 1.3 nM, a Ki [2] of 163 nM and a Ki (Mu-type opioid receptor) of 1.4 nM.

`CNC(c1ccccc1)C(C)(C)C(=O)NCc1ccccc1` (stereo not drawn) was tested, and the Ki [1] was 467 nM, the Ki [2] was greater than 10000 nM and the Ki (Mu-type opioid receptor) was 95 nM.

`CNC(c1cccc(O)c1)C(C)(C)C(=O)NCc1ccccc1` (stereo not drawn) was tested, and the Ki [1] was 5 nM, the Ki [2] was greater than 10000 nM and the Ki (Mu-type opioid receptor) was 8.7 nM.

With `CN(CC1CC1)C(c1cccc(O)c1)C(C)(C)C(=O)NCCc1ccccc1` (stereo not drawn) the Ki [1] was 2.9 nM, the Ki [2] was 710 nM and the Ki (Mu-type opioid receptor) was 28 nM.

Work on `CNC(c1cccc(O)c1)C(C)(C)C(=O)NCCc1ccccc1` (stereo not drawn) yielded a Ki [1] of 6.3 nM, a Ki [2] of 176 nM and a Ki (Mu-type opioid receptor) of 1.4 nM.

For `CNC(c1cccc(O)c1)C(C)(C)C(=O)NCCCc1ccccc1` (stereo not drawn), the Ki [1] was 3.6 nM, the Ki [2] was greater than 10000 nM and the Ki (Mu-type opioid receptor) was 12 nM.

`CNC(c1cccc(O)c1)C(C)(C)C(=O)NCC1CC1` (stereo not drawn) showed a Ki [1] of 75 nM, a Ki [2] of 781 nM and a Ki (Mu-type opioid receptor) of 364 nM.

Work on `CNC(c1cccc(O)c1)C(C)(C)C(=O)NCC1CCCCC1` (stereo not drawn) yielded a Ki [1] of 5.7 nM, a Ki [2] of 881 nM and a Ki (Mu-type opioid receptor) of 4.4 nM.

`CNC(c1ccccc1)C(C)(C)C(=O)NCC1CCCCC1` (stereo not drawn) gave a Ki [1] of 1.2 nM, a Ki [2] greater than 10000 nM and a Ki (Mu-type opioid receptor) of 85 nM.

`CCCCN(C)C(c1cccc(O)c1)C(C)(C)C(=O)NCCc1ccccc1` (stereo not drawn) was tested, and the Ki [1] was 75 nM, the Ki [2] was greater than 10000 nM and the Ki (Mu-type opioid receptor) was 26 nM.
